Experimental data from ChEMBL document CHEMBL3612020.
pIC50, pKi: −log10 of the molar value. Blank lines part the entries; values can stand above or below the compound they belong to. Active and inactive are the calls of the source. The rule behind the calls is not given here.

Legend:
D-amino-acid oxidase [1] = molecular target: T1, D-amino-acid oxidase (Homo sapiens, UniProt P14920); assay: Inhibition of recombinant human DAAO expressed in HEK cells using D-serine as substrate assessed as formation of alpha-keto acid, ammonia, […] after 20 mins by horseradish peroxidase/o-phenylenediamine-based assay; design: species or system HEK293
In short: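 Human DAAO from HEK cells: lysate in 50 mM Tris pH 8.5 with 100 µM FAD, sonicated, then ion-exchange purified with a 0–0.5 M NaCl gradient. […] Enzyme set to give 2.0 mOD/min uninhibited. Rate read as absorbance change at 411 nm. Mean ± SD of ≥4 experiments in most cases.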

[2] = Terminal half life in CD1 mouse at 10 mg/kg, iv; format: ADME, organism-based; conditions: in vivo, read-out: beta t1/2 (converted)
In short: (§1)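 Male CD1 mice, n = 3 per time point, dosed iv or po. About 1 mL blood taken by cardiac puncture into heparinized tubes, kept on wet ice, centrifuged 10 min at 800 g, 4 °C. Plasma stored at −80 °C; drug levels measured by HPLC–QTOF-MS.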

[3] = AUClast in CD1 mouse at 30 mg/kg, po; format: ADME, organism-based; design: dose 30 mg/kg, route oral, time 0 - last; conditions: in vivo; in short: as §1
[4] = Volume of distribution in CD1 mouse at 10 mg/kg, iv; format: ADME, organism-based; conditions: in vivo; in short: as §1
[5] = Cmax in CD1 mouse at 30 mg/kg, po; format: ADME, organism-based; design: dose 30 mg/kg, route oral; conditions: in vivo; in short: as §1
[6] = Metabolic stability in mouse liver microsomes assessed as compound remaining at 5 uM after 60 mins by LC/MS/MS analysis in presence of NADPH; format: ADME; conditions: 1 h
In short: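 Mouse liver microsomes (0.5 mg/mL) with 5 µM test compound in 100 mM potassium phosphate pH 7.4 plus NADPH regenerating system (1.3 mM NADPH). Reaction started with microsomes, run in duplicate for 60 min, quenched with cold acetonitrile containing internal standard. Parent quantified by LC/MS/MS; cofactor-free controls included.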

Mus musculus [7] = assay: Dose normalized AUClast in CD1 mouse at 10 mg/kg, iv; format: ADME, organism-based; conditions: in vivo; in short: as §1
[8] = Tmax in CD1 mouse at 30 mg/kg, po; format: ADME, organism-based; conditions: in vivo; in short: as §1
[9] = Metabolic stability in mouse liver microsomes assessed as compound remaining at 5 uM after 60 mins by LC/MS/MS analysis in presence of UDPGA; format: ADME; conditions: 1 h
In short: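 Glucuronidation in mouse liver microsomes (0.5 mg/mL): 50 mM Tris-HCl pH 7.5, 8 mM MgCl2, 25 µg/mL alamethicin, pre-incubated at 37 °C. Started with 2 mM UDPGA (final), in duplicate, for 60 min. Quenched with cold acetonitrile plus internal standard; LC/MS/MS read-out, with cofactor-free controls.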

MAO-B = molecular target: T2, MAO-B (Homo sapiens, UniProt P27338); assay: Inhibition of MAO-B (unknown origin) at 10 uM relative to control
T2 sequence (P27338 whole entry): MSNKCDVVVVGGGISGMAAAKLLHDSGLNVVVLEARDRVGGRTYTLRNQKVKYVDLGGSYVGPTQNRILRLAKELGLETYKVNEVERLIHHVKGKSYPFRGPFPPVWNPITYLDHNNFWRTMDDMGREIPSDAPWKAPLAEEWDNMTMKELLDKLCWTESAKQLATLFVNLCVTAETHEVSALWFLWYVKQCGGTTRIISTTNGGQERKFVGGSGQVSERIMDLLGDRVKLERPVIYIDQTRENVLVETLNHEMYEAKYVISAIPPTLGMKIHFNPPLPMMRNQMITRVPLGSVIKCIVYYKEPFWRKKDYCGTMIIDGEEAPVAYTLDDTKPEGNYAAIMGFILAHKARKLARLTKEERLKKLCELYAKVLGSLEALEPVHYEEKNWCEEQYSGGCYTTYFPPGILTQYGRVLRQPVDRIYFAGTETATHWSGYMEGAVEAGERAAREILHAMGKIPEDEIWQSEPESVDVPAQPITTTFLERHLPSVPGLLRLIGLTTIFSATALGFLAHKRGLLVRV

[10] = Clearance in CD1 mouse at 30 mg/kg, iv; format: ADME, organism-based; conditions: in vivo; in short: as §1
D-amino-acid oxidase [11] = molecular target: T1, D-amino-acid oxidase; assay: Inhibition of recombinant human DAAO expressed in HEK cells in presence of 10 to 100 uM of FAD; format: cell-based; conditions: HEK293
In short: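 Reactions ran in 50 mM Tris pH 8.5 with 2% DMSO final, for 20 min at room temperature. Absorbance rate was read at 411 nm. IC50 was determined with FAD raised from 10 to 100 µM.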

[12] = molecular target: T3, Glutamate NMDA receptor; GRIN1/GRIN2A (Homo sapiens) (UniProt Q05586+Q12879); assay: Inhibition of NMDA receptor phencyclidine binding site (unknown origin) at 10 uM relative to control; format: protein-complex assay
[13] = molecular target: T3, Glutamate NMDA receptor; GRIN1/GRIN2A (Homo sapiens); assay: Inhibition of NMDA receptor glycine binding site (unknown origin) at 10 uM relative to control; format: protein-complex assay
Mus musculus [14] = assay: Ratio of drug level in brain to plasma in CD1 mouse at 30 mg/kg, po; format: ADME, organism-based
[15] = molecular target: T3, Glutamate NMDA receptor; GRIN1/GRIN2A (Homo sapiens); assay: Inhibition of NMDA receptor agonist binding site (unknown origin) at 10 uM relative to control; format: protein-complex assay
D-amino-acid oxidase [16] = molecular target: T1, D-amino-acid oxidase; assay: Competitive inhibition of recombinant human DAAO expressed in HEK cells by double reciprocal plot analysis in presence of D-serine; design: species or system HEK293
In short: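 hDAAO was purified from HEK cell lysate by ion-exchange FPLC. […] Activity was read as the rate of absorbance change at 411 nm. The mode of inhibition and Ki came from a double reciprocal plot.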

[17] = AUClast in CD1 mouse at 30 mg/kg, iv; format: ADME, organism-based; design: dose 30 mg/kg, route intravenous, time 0 - last; conditions: in vivo; in short: as §1
Salmonella typhimurium [18] = assay: Mutagenicity in Salmonella typhimurium TA100 by Ames test in absence of S9 mixture; format: toxicity, organism-based; conditions: salmonella enterica subsp. enterica serovar typhimurium
Mus musculus [19] = assay: Oral bioavailability in CD1 mouse at 30 mg/kg; format: ADME, organism-based; conditions: in vivo; in short: as §1
[20] = molecular target: T4, Glycine receptor subunit alpha-1 (Homo sapiens) (UniProt P23415); assay: Inhibition of strychnine-sensitive glycine receptor (unknown origin) at 10 uM relative to control
T4 sequence (whole entry): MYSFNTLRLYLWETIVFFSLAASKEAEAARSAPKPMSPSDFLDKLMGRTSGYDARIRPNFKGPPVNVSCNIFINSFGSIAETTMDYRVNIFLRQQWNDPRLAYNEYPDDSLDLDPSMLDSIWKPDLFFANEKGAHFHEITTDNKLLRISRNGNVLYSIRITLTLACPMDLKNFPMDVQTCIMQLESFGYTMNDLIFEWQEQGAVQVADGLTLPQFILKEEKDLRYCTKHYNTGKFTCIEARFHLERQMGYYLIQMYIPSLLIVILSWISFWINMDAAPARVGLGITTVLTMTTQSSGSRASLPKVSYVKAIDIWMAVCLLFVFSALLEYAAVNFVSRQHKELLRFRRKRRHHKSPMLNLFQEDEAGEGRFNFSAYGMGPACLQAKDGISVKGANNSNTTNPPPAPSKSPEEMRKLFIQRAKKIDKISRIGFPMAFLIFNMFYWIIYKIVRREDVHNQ

[21] = molecular target: Voltage-gated inwardly rectifying potassium channel KCNH2 (Homo sapiens, UniProt Q12809); assay: Inhibition of human ERG up to 25 uM
Voltage-gated inwardly rectifying potassium channel KCNH2, sequence (Q12809 whole entry): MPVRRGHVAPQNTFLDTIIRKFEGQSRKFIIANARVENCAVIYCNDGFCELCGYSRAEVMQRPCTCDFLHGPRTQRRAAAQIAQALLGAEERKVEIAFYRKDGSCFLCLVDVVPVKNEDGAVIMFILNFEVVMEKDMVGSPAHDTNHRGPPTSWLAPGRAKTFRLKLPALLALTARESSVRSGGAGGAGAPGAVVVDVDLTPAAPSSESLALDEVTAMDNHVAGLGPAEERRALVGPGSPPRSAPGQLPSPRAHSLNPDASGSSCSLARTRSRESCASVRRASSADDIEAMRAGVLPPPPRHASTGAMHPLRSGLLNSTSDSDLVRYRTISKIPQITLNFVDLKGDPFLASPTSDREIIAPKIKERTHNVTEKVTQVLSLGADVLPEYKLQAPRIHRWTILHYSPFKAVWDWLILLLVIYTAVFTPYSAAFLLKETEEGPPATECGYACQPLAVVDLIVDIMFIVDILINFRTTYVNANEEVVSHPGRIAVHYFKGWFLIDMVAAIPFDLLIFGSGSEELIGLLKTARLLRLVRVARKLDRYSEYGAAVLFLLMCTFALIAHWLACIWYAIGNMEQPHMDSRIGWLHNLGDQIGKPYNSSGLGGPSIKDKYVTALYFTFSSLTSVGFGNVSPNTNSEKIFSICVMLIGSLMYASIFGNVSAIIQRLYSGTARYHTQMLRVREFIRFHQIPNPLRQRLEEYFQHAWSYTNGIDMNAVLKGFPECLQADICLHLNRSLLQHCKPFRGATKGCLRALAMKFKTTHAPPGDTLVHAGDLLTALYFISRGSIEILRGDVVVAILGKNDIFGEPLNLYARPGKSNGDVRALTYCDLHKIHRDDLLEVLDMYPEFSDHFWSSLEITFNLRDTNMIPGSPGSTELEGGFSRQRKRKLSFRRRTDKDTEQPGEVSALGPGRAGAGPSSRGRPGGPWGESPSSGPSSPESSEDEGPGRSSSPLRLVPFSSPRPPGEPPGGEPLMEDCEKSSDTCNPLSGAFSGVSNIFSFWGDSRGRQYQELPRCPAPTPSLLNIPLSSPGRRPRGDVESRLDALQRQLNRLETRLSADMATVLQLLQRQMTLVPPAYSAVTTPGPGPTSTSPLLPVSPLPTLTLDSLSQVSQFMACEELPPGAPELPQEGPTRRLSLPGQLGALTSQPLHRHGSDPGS

MAO-A = molecular target: T5, MAO-A (Homo sapiens, UniProt P21397); assay: Inhibition of MAO-A (unknown origin) at 10 uM relative to control
T5 sequence (P21397 whole entry): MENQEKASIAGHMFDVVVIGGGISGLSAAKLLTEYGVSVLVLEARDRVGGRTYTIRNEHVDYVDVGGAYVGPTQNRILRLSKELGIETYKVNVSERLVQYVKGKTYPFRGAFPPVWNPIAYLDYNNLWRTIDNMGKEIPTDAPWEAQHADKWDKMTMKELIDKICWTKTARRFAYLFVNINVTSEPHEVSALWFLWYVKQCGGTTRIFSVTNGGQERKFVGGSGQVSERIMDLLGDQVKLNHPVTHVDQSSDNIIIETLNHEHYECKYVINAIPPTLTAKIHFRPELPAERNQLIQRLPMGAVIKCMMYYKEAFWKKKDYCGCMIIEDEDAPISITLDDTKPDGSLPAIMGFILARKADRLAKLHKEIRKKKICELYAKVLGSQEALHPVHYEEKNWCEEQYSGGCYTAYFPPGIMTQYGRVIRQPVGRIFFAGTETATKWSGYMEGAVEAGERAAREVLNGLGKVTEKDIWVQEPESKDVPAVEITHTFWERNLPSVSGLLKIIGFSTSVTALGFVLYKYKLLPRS

Mus musculus [22] = assay: Decrease in plasma clearance of D-serine in CD1 mouse assessed as D-serine AUC (0 to 6 hrs) at 30 mg/kg, po (R[…]microg.hr/ml); format: functional
[23] = molecular target: T3, Glutamate NMDA receptor; GRIN1/GRIN2A (Homo sapiens); assay: Inhibition of NMDA receptor MK801 binding site (unknown origin) at 10 uM relative to control; format: protein-complex assay
Salmonella typhimurium [24] = assay: Mutagenicity in Salmonella typhimurium TA100 by Ames test in presence of S9 mixture; format: toxicity, organism-based; conditions: salmonella enterica subsp. enterica serovar typhimurium
[25] = Volume of distribution in CD1 mouse at 30 mg/kg, iv; format: ADME, organism-based; conditions: in vivo; in short: as §1
Mus musculus [26] = assay: Increase in plasma Cmax of D-serine in CD1 mouse at 30 mg/kg, po; format: ADME, organism-based; conditions: in vivo
[27] = Terminal half life in CD1 mouse at 30 mg/kg, iv; format: ADME, organism-based; conditions: in vivo, read-out: beta t1/2 (converted); in short: as §1

Structure (SMILES): O=c1cc(CSc2ccc(Cl)c(Cl)c2)occ1O
Stability [9]: 5%

Structure (SMILES): O=c1[nH]c(=O)n(CCc2ccc(-c3ccccc3)cc2)nc1O
pIC50 (D-amino-acid oxidase [1]): 7.30

Structure (SMILES): O=c1[nH]c(=O)n(CCc2ccccc2O)nc1O
pIC50 (D-amino-acid oxidase [1]): 7.05

Structure (SMILES): Cc1ccc(CCn2nc(O)c(=O)[nH]c2=O)cc1
pIC50 (D-amino-acid oxidase [1]): 7.05

Structure (SMILES): CC(C)CCn1nc(O)c(=O)[nH]c1=O
pIC50 (D-amino-acid oxidase [1]): 6.59

Structure (SMILES): COc1cccc(CCn2nc(O)c(=O)[nH]c2=O)c1
pIC50 (D-amino-acid oxidase [1]): 6.92

Structure (SMILES): O=c1[nH]c(=O)n(CC(O)c2ccccc2)nc1O (configuration not stated)
pIC50 (D-amino-acid oxidase [1]): 6.33

Structure (SMILES): O=c1[nH]c(=O)n(Cc2cccc3ccccc23)nc1O
inhibition at 10 µM (MAO-B): ≤ 5%
clearance [10]: 10.2 mL/min/kg
inhibition (D-amino-acid oxidase [11]): Active
inhibition [12]: < 5%
inhibition [13]: 22%
AUC(0-t) [3]: 12900 ng·h/mL
BPR (Mus musculus [14]): 0.01
inhibition [15]: < 5%
pKi (D-amino-acid oxidase [16]): 7.22
AUC(0-t) [17]: 16300 ng·h/mL
Activity (Salmonella typhimurium [18]): Non-toxic
F (Mus musculus [19]): 79%
inhibition [20]: < 5%
Cmax [5]: 13800 ng/mL
inhibition (INH) [21]: Not Active
inhibition at 10 µM (MAO-A): ≤ 5%
Stability [6]: >= 99%
Activity (Mus musculus [22]): 96.9 µg·h/mL
inhibition [23]: < 5%
Stability [9]: >= 99%
Activity (Salmonella typhimurium [24]): Non-toxic
Vd [25]: 0.8 L/kg
Tmax [8]: 4.8 min
Activity (Mus musculus [26]): Not Active
half-life [27]: 54 min

Structure (SMILES): O=C(Cn1nc(O)c(=O)[nH]c1=O)c1ccccc1
pIC50 (D-amino-acid oxidase [1]): 6.07

Further lines, results first:

pIC50 (D-amino-acid oxidase [1]): 7.15
Structure (SMILES): Cc1cccc(CCn2nc(O)c(=O)[nH]c2=O)c1

half-life [2]: 12 min
AUC(0-t) [3]: 3900 ng·h/mL
Vd [4]: 0.5 L/kg
Cmax [5]: 6600 ng/mL
Stability [6]: 92%
AUClast/dose (Mus musculus [7]): 12.7 µg·h/mL
Tmax [8]: 15 min
Structure (SMILES): O=c1[nH]nc(CCc2cc(F)cc(F)c2)cc1O

pIC50 (D-amino-acid oxidase [1]): 7.10
Structure (SMILES): O=c1[nH]c(=O)n(CCc2ccc(Oc3ccccc3)cc2)nc1O

pIC50 (D-amino-acid oxidase [1]): 5.55
Structure (SMILES): Cn1nc(O)c(=O)[nH]c1=O

pIC50 (D-amino-acid oxidase [1]): 5.29
Structure (SMILES): O=c1[nH]c(=O)n(Cc2ccccc2)nc1O

pIC50 (D-amino-acid oxidase [1]): 7.40
Structure (SMILES): O=c1[nH]c(=O)n(CCc2ccc(Cl)cc2)nc1O

pIC50 (D-amino-acid oxidase [1]): 5.48
Structure (SMILES): CC(Cn1nc(O)c(=O)[nH]c1=O)c1ccccc1 (configuration not stated)

pIC50 (D-amino-acid oxidase [1]): 7.10
Structure (SMILES): Cc1ccccc1CCn1nc(O)c(=O)[nH]c1=O
